Experimental data taken from ChEMBL document CHEMBL1154608, “Substituted 2-aminothiopen-derivatives: a potential new class of GluR6-antagonists” (Eur J Med Chem, 2010).

Columns and labels:
[1] = Cytotoxicity against monkey COS7 cells at 0.1 to 10 uM after 24 hrs by MTT assay; details: chlorocebus aethiops, cos-7, 24 h
[2] = Cytotoxicity against monkey COS7 cells at 100 uM after 24 hrs by MTT assay; details: chlorocebus aethiops, cos-7, 24 h
[3] = biological target: Glutamate receptor ionotropic kainate 1 (Homo sapiens) (UniProt P39086); test: Antagonist activity at human recombinant GluR5 expressed in HEK cells coexpressing aequorine assessed as inhibition of glutamate-induced Ca2+ influx at 10 uM by luminescence reporter assay relative to control; details: HEK293
Sequence of Glutamate receptor ionotropic kainate 1 (Homo sapiens) (P39086 whole entry, looked up): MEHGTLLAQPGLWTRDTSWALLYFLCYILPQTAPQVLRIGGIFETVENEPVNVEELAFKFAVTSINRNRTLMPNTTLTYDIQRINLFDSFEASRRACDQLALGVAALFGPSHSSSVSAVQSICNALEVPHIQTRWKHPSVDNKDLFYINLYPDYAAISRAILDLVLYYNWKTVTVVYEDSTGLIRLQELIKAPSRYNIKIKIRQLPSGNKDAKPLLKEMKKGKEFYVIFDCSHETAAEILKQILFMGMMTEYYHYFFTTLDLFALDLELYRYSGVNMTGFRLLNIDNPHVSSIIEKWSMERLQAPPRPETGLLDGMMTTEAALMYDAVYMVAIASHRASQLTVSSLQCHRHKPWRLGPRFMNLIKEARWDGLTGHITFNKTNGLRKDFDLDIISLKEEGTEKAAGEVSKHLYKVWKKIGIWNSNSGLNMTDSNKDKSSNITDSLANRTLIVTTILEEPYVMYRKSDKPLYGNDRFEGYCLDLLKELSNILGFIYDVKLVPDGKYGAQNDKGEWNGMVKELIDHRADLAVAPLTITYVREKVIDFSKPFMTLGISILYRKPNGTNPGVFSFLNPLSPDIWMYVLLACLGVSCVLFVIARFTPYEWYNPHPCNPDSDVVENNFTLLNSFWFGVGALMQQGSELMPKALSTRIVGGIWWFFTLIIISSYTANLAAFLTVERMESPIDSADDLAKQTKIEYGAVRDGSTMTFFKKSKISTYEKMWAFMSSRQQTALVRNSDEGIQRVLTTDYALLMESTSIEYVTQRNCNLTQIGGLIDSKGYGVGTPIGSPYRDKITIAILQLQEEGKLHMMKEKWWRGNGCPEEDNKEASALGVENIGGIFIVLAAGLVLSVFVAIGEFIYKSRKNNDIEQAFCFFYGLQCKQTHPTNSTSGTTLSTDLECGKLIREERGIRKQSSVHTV

N2a [4] = test: Cytotoxicity against mouse N2A cells at 0.1 to 10 uM after 24 hrs by MTT assay; assay type: cell-based
Outline: (§1)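 Cell viability was measured by MTT in N2A neuroblastoma and COS7 monkey kidney cells after 24 h compound incubation. Formazan was released with lysis buffer and absorbance was read at 590 nm.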

N2a [5] = test: Cytotoxicity against mouse N2A cells at 100 uM after 24 hrs by MTT assay; assay type: cell-based
Outline: as §1

[6] = biological target: Glutamate receptor ionotropic kainate 2 (Homo sapiens) (UniProt Q13002); test: Antagonist activity at human recombinant GluR6 expressed in HEK cells coexpressing aequorine assessed as inhibition of glutamate-induced Ca2+ influx at 10 uM by luminescence reporter assay relative to control; details: HEK293
Sequence of Glutamate receptor ionotropic kainate 2 (Homo sapiens) (Q13002 whole entry, looked up): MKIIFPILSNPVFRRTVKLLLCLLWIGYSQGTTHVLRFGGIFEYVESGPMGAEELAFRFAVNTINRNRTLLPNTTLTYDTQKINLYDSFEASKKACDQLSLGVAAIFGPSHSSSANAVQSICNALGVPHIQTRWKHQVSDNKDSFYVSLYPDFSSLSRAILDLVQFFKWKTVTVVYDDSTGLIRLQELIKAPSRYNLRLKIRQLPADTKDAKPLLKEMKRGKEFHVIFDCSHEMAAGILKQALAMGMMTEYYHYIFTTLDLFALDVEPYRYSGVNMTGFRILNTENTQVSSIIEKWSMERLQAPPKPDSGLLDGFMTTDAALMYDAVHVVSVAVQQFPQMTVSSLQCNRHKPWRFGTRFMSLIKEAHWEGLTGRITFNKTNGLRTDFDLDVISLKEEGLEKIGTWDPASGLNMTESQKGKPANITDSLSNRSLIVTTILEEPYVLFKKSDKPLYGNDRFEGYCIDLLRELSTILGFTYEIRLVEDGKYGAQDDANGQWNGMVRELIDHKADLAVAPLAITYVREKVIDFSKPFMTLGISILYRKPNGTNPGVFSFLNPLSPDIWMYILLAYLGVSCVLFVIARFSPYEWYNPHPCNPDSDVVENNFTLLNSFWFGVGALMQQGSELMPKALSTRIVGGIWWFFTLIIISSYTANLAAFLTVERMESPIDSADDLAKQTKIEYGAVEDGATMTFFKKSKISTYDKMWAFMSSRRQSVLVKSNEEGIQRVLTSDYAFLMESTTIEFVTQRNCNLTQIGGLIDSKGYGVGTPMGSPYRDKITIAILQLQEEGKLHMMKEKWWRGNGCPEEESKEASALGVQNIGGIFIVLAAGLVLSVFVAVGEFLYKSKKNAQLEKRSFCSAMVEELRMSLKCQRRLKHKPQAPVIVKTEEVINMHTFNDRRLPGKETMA

[7] = biological target: Glutamate receptor ionotropic kainate 1 (Homo sapiens) (UniProt P39086); test: Antagonist activity at human recombinant GluR5 expressed in HEK cells coexpressing aequorine assessed as inhibition of glutamate-induced Ca2+ influx at 100 uM by luminescence reporter assay relative to control; details: HEK293
[8] = biological target: Glutamate receptor ionotropic kainate 2 (Homo sapiens) (UniProt Q13002); test: Antagonist activity at human recombinant GluR6 expressed in HEK cells coexpressing aequorine assessed as inhibition of glutamate-induced Ca2+ influx at 100 uM by luminescence reporter assay relative to control; details: HEK293

SMILES | inhibition [3] [%] | inhibition [6] [%] | also measured
CCOC(=O)c1c(N=C=S)sc(-c2ccccc2)c1C | 0 | – | Activity [1]: Non-toxic; Activity [2]: Toxic; Activity (N2a [4]): Non-toxic; Activity (N2a [5]): Toxic
CCSc1nc2sc(-c3ccccc3)c(C)c2c(=O)[nH]1 | 1 | 0 | –
CCOC(=O)c1c(NC(=O)c2ccccc2)sc(-c2ccccc2)c1C | -3 | 5 | –
CCNC(=O)Nc1sc2c(c1C(N)=O)CCCC2 | 0.1 | 12 | –
CCSc1nc2sc3c(c2c(=O)[nH]1)CCCC3 | 8 | 4 | –
Cc1c(-c2ccccc2)sc(N)c1C#N | 17 | – | –
CCOC(=O)c1c(N)sc2c1CCCC2 | 7 | 11 | –
CCNC(=O)Nc1sc(-c2ccccc2)c(C)c1C(N)=O | 5.8 | 17 | –
CCOC(=O)c1cc(-c2ccccc2)sc1N | – | -1 | inhibition [7]: 25%
CCOC(=O)C(=O)Nc1sc(-c2ccccc2)c(C)c1C(=O)OCC | 4 | 10 | –
CCOC(=O)c1c(NC(=O)CNCc2ccccc2)sc(-c2ccccc2)c1C | 25 | 4 | –
CCNC(=O)Nc1sc(-c2ccccc2)c(C)c1C(=O)OCC | 0.5 | 9 | –
CCOC(=O)c1c(N)sc(-c2ccccc2)c1-c1ccccc1 | 13 | – | Activity [1]: Non-toxic; Activity (N2a [4]): Non-toxic; Activity (N2a [5]): Toxic
CCOC(=O)c1c(N)sc(-c2ccccc2Cl)c1C | 10 | – | –
CCOC(=O)Nc1sc(-c2ccccc2)c(C)c1C(=O)O | 12 | 7 | –
CCOC(=O)c1c(N)sc(-c2ccc(F)cc2)c1C | 0 | – | –
CCCOC(=O)c1c(N)sc(-c2ccccc2)c1C | 5 | – | Activity [1]: Non-toxic; Activity [2]: Toxic; Activity (N2a [4]): Non-toxic; Activity (N2a [5]): Toxic
Cc1c(-c2ccccc2)sc2[nH]c(=S)[nH]c(=O)c12 | 10 | -2 | –
CCOC(=O)Nc1sc(-c2ccccc2)c(C)c1C(N)=O | 19 | 12 | –
CCOC(=O)c1c(NC(=O)CN2CCOCC2)sc(-c2ccccc2)c1C | 14 | 9 | –
CCNC(=O)c1c(N)sc(-c2ccccc2)c1C | 9 | 4 | –
CCn1c(=O)[nH]c2sc3c(c2c1=O)CCCC3 | 6 | 7.1 | –

SMILES | inhibition [3] [%] | inhibition [6] [%] | also measured
CCOC(=O)c1c(N=NC#N)sc(-c2ccccc2)c1C | 7 | – | –
Cc1c(-c2ccccc2)sc(N)c1C(=O)c1ccccc1 | 17 | – | –
Oc1nc(S)nc2sc3c(c12)CCCC3 | 17 | 0 | –
Cc1c(-c2ccccc2)sc(N)c1C(=O)O | – | 44 | inhibition [7]: 20%
CCOC(=O)c1c(N)sc(-c2ccccc2)c1C | 12 | – | Activity [1]: Non-toxic; Activity [2]: Toxic; Activity (N2a [4]): Non-toxic; Activity (N2a [5]): Toxic
CCOC(=O)c1c(Cl)sc(-c2ccccc2)c1C | 0 | – | –
CCOC(=O)c1c(N=NN2CCOCC2)sc(-c2ccccc2)c1C | 4 | – | –
Cc1c(-c2ccccc2)sc(N)c1C(=O)OC(C)(C)C | 4 | – | –
CCOC(=O)c1c(-n2cccc2)sc(-c2ccccc2)c1C | -1 | 2 | –
CCNC(=S)Nc1sc(-c2ccccc2)c(C)c1C(=O)OCC | 7 | -6.5 | –
NC(=O)c1c(N)sc2c1CCCC2 | 4 | 13 | –
CCOC(=O)c1c(NC)sc(-c2ccccc2)c1C | 4.5 | 19 | –
Cc1c(-c2ccccc2)sc(N)c1C(N)=O | – | – | inhibition [8]: 3%; inhibition [7]: 2%
CCOC(=O)c1c(NC(C)=O)sc(-c2ccccc2)c1C | 3 | 4 | –
COC(=O)c1c(N)sc(-c2ccccc2)c1C | – | – | Activity [1]: Non-toxic; Activity [2]: Non-toxic; Activity (N2a [4]): Non-toxic
CCOC(=O)Nc1cc(C)c(-c2ccccc2)s1 | 1 | 18 | –
CCOC(=O)c1c(N)sc(-c2ccc(OC)cc2)c1C | 1 | – | –
CCOC(=O)Nc1sc2c(c1C(N)=O)CCCC2 | 14 | 17 | –
CCOC(=O)c1c(N=NN(C)C)sc(-c2ccccc2)c1C | 10 | – | –
CCn1c(=O)[nH]c2sc(-c3ccccc3)c(C)c2c1=O | 11.8 | 9.5 | –
CCOC(=O)c1c(NC(=O)C(F)(F)F)sc(-c2ccccc2)c1C | 18 | 20 | –
